# In ChEMBL document CHEMBL3046655, “Schiff bases as potential fungicides and nitrification inhibitors” (2009):
# Active and inactive are the calls of the source. No cut-off for these calls is given here.
# Tested on: Macrophomina phaseolina
# Test: Fungicidal activity against Rhizoctonia bataticola assessed as fungal growth inhibition at 28 degC by poisoned food technique
# Type: functional
# Conditions: not given
# Outline: (§1)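 Poisoned-food assay on PDA. A 5 mm plug from the growing edge of a 2-week colony was placed centrally. Plates were held at 28 °C until control growth was nearly complete. Colony diameter was measured; n=4. Inhibition = (C−T)×100/C, Abbott-corrected; ED50 by probit.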
row,SMILES,ED50
1,O=[N+]([O-])c1cccc(/C=N/CCCC/N=C/c2cccc([N+](=O)[O-])c2)c1,inactive
2,O=[N+]([O-])c1cccc(/C=N/C2CCCCC2/N=C/c2cccc([N+](=O)[O-])c2)c1 (stereo unspecified),inactive
3,O=[N+]([O-])c1cccc(/C=N/CCC/N=C/c2cccc([N+](=O)[O-])c2)c1,inactive

# Same assay, conditions: read-out: ED50 (the source's name)
row,SMILES,EC50 [µg/mL]
1,Clc1cccc(Cl)c1/C=N/C1CCCCC1/N=C/c1c(Cl)cccc1Cl (stereo unspecified),124
2,Fc1cccc(/N=C/c2c(Cl)cccc2Cl)c1,54
3,Clc1ccc(/C=N/c2cc(Cl)c(Cl)cc2Cl)c(Cl)c1,3.05
4,Clc1ccc(/C=N/c2ccco2)c(Cl)c1,23.1
5,Clc1ccc(/C=N/CCC/N=C/c2ccc(Cl)cc2Cl)c(Cl)c1,17.8
6,O=[N+]([O-])c1cccc(/C=N/c2cc(Cl)c(Cl)cc2Cl)c1,6.17
7,Clc1cccc(Cl)c1/C=N/CCCC/N=C/c1c(Cl)cccc1Cl,12.4
8,O=[N+]([O-])c1cccc(/C=N/c2ccccc2F)c1,113
9,O=[N+]([O-])c1cccc(/C=N/c2cccc(F)c2)c1,180
10,Fc1cccc(/N=C/c2ccc(Cl)cc2Cl)c1,600
11,Fc1ccc(/N=C/c2c(Cl)cccc2Cl)cc1,123
12,Clc1cccc(Cl)c1/C=N/c1ccco1,45.7
13,Fc1ccc(/N=C/c2ccc(Cl)cc2Cl)cc1,21.8
14,Clc1ccc(/C=N/C2CCCCC2/N=C/c2ccc(Cl)cc2Cl)c(Cl)c1 (stereo unspecified),18.3
15,O=[N+]([O-])c1cccc(/C=N/c2ccco2)c1,17.1
16,CCCCC(O)(Cn1cncn1)c1ccc(Cl)cc1Cl (stereo unspecified) [HEXACONAZOLE],1.7
17,O=[N+]([O-])c1cccc(/C=N/c2ccc(F)cc2)c1,190
18,Clc1ccc(/C=N/CCCC/N=C/c2ccc(Cl)cc2Cl)c(Cl)c1,100
19,Fc1ccccc1/N=C/c1c(Cl)cccc1Cl,45
20,Fc1ccccc1/N=C/c1ccc(Cl)cc1Cl,15.6

# Tested on: Athelia rolfsii
# Test: Fungicidal activity against Athelia rolfsii assessed as fungal growth inhibition at 28 degC by poisoned food technique
# Type: functional
# Conditions: Agroathelia rolfsii
# Outline: as §1
row,SMILES,ED50
1,O=[N+]([O-])c1cccc(/C=N/CCCC/N=C/c2cccc([N+](=O)[O-])c2)c1,inactive
2,O=[N+]([O-])c1cccc(/C=N/C2CCCCC2/N=C/c2cccc([N+](=O)[O-])c2)c1 (stereo unspecified),inactive
3,O=[N+]([O-])c1cccc(/C=N/CCC/N=C/c2cccc([N+](=O)[O-])c2)c1,inactive

# Same assay, conditions: Agroathelia rolfsii; read-out: ED50 (the source's name)
row,SMILES,EC50 [µg/mL]
1,Clc1cccc(Cl)c1/C=N/C1CCCCC1/N=C/c1c(Cl)cccc1Cl (stereo unspecified),39.5
2,Fc1cccc(/N=C/c2c(Cl)cccc2Cl)c1,87
3,Clc1ccc(/C=N/c2cc(Cl)c(Cl)cc2Cl)c(Cl)c1,24.4
4,Clc1ccc(/C=N/c2ccco2)c(Cl)c1,35.2
5,Clc1ccc(/C=N/CCC/N=C/c2ccc(Cl)cc2Cl)c(Cl)c1,27.1
6,O=[N+]([O-])c1cccc(/C=N/c2cc(Cl)c(Cl)cc2Cl)c1,21.7
7,Clc1cccc(Cl)c1/C=N/CCCC/N=C/c1c(Cl)cccc1Cl,22.1
8,O=[N+]([O-])c1cccc(/C=N/c2ccccc2F)c1,160
9,O=[N+]([O-])c1cccc(/C=N/c2cccc(F)c2)c1,175
10,Fc1cccc(/N=C/c2ccc(Cl)cc2Cl)c1,548
11,Fc1ccc(/N=C/c2c(Cl)cccc2Cl)cc1,108
12,Clc1cccc(Cl)c1/C=N/c1ccco1,78.3
13,Fc1ccc(/N=C/c2ccc(Cl)cc2Cl)cc1,37.4
14,Clc1ccc(/C=N/C2CCCCC2/N=C/c2ccc(Cl)cc2Cl)c(Cl)c1 (stereo unspecified),34.2
15,O=[N+]([O-])c1cccc(/C=N/c2ccco2)c1,201
16,CCCCC(O)(Cn1cncn1)c1ccc(Cl)cc1Cl (stereo unspecified) [HEXACONAZOLE],2.3
17,O=[N+]([O-])c1cccc(/C=N/c2ccc(F)cc2)c1,164
18,Clc1ccc(/C=N/CCCC/N=C/c2ccc(Cl)cc2Cl)c(Cl)c1,179
19,Fc1ccccc1/N=C/c1c(Cl)cccc1Cl,45.6
20,Fc1ccccc1/N=C/c1ccc(Cl)cc1Cl,63.4
